Data as given in ChEMBL document CHEMBL4825663 (J Med Chem, 2021).
pIC50: −log10 of the molar value. Values belong to the molecule of their own block, whether it stands above or below them. The source made the active and inactive calls. The rule behind the calls is not given here.

How the values were obtained:
[1] = Drug distribution in Beagle dog liver; assay type: ADME, tissue-based, Canis lupus familiaris; details: in vivo
[2] = Inhibition of P-gp in MDCK-MDR1 cells assessed as reduction in basal to apical transport of paclitaxel measured after 120 mins by LC-MS/MS analysis; assay type: cell-based; details: Canis lupus familiaris, MDCK-MDR1, 2 h
[3] = target: T1, Solute carrier family 22 member 6 (Homo sapiens, UniProt Q4U2R8); experiment: Inhibition of human OAT1 assessed as reduction in intracellular probe substrate accumulation upto 100 uM by microplate scintillation counter analysis relative to control; assay type: cell-based
T1 sequence (Q4U2R8 whole entry): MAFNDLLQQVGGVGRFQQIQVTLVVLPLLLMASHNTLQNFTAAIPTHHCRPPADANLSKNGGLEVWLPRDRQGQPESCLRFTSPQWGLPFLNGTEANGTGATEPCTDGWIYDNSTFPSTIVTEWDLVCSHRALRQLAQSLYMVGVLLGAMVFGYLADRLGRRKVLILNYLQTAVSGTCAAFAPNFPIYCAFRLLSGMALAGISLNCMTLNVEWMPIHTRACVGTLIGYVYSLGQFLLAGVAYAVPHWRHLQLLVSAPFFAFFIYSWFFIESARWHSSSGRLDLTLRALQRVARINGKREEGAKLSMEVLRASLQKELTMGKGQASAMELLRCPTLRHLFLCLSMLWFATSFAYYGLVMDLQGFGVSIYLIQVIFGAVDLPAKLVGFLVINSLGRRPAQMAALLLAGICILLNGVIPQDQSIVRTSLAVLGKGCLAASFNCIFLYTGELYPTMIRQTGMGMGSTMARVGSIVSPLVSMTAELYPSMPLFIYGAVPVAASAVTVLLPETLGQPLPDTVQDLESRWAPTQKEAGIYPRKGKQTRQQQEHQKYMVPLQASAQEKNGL
In short: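 Cellular uptake-inhibition assays used Chinese hamster ovary, HEK293 or MDCKII cells stably expressing the respective human SLC transporter, run alongside the corresponding control cells. Inhibitor was tested at concentrations up to 100 μM.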

[4] = Cmax in Sprague-Dawley rat at 10 mg/kg, po measured upto 48 hrs by LC-MS/MS analysis; details: in vivo
[5] = Half life in Sprague-Dawley rat at 3 mg/kg, iv measured upto 48 hrs by LC-MS/MS analysis; assay type: ADME, organism-based; details: in vivo
In short: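 Plasma pharmacokinetics in male Sprague-Dawley rats and male Beagle dogs (n = 3 per species), each given a single dose by IV at 3 mg/kg and by PO at 10 mg/kg. Cmax, Tmax, T1/2 and AUClast were derived for each route. F (%) was calculated from the PO and IV AUClast.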

Cytochrome P450 3A4 = Cytochrome P450 3A4 (Homo sapiens, UniProt P08684); experiment: Drug metabolism assessed as human CYP3A4-mediated metabolism; assay type: ADME; details: recombinant enzyme
Chain of Cytochrome P450 3A4 (P08684 whole entry): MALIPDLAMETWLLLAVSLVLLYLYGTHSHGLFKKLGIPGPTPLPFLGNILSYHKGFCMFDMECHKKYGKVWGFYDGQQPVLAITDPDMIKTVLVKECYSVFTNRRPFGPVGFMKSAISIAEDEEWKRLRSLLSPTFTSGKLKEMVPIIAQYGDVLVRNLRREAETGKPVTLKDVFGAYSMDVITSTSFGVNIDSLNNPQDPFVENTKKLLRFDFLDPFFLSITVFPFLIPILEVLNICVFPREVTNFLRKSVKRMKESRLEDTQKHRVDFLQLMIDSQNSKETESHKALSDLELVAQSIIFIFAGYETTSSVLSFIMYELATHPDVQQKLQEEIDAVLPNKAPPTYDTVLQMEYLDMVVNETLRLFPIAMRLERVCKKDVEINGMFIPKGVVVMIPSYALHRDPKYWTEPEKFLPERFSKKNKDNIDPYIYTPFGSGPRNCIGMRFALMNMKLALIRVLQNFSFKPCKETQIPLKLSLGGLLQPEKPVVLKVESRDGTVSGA

[6] = Tmax in Sprague-Dawley rat at 6 mg/kg, iv measured upto 24 hrs by LC-MS/MS analysis; assay type: ADME, organism-based; details: in vivo
[7] = Drug excretion in Sprague-Dawley rat bile at 20 mg/kg, po in presence of 10 mg/kg encequidar; assay type: ADME, organism-based; details: in vivo
MDA-MB-231 = experiment: Antitumor activity against human MDA-MB-231 cells xenografted in athymic nude mouse assessed as reduction in tumor growth at 40 mg/kg, po administered every other day for 4 doses in presence 16 mg/kg encequidar and monitored for 70 to 82 days; assay type: functional, organism-based; details: time 70-82 day
NCI-H460 [8] = experiment: Antitumor activity against human NCI-H460 cells xenografted in athymic nude mouse assessed as median tumor growth delay at 18 mg/kg, iv administered every other day for 4 doses and monitored for 48 days; assay type: functional; details: time 48 day
In short: (§1)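 Female athymic NCr-nu mice carried subcutaneous NCI-H460 xenografts. […] Tumor weights and body weights were followed for 48 days after implantation. Read-out was median tumor growth delay.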

[9] = Ratio of drug concentration in BALB/c mouse stomach to plasma at 20 mg/kg, po measured upto 24 hrs in presence of 10 mg/kg encequidar by LC-MS/MS analysis; assay type: ADME, organism-based
[10] = Drug distribution in Sprague-Dawley rat kidney at 20 mg/kg, po measured upto 168 hrs in presence of 10 mg/kg encequidar by LC-MS/MS analysis; assay type: ADME, organism-based; details: in vivo
HT-29 = experiment: Antitumor activity against human HT-29 cells xenografted in athymic nude mouse assessed as induction of remission of tumor growth at 40 mg/kg, po in presence of 20 mg/kg encequidar measured until day 47; assay type: functional, organism-based
[11] = Toxicity in athymic nude mouse xenografted with human NCI-H460 cells assessed as mortality at 18 to 24 mg/kg, iv administered every other day for 4 doses monitored for 48 days; assay type: organism-based; details: in vivo, 1152 h, dose 18-24 mg/kg, time 48 day
In short: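 Female athymic NCr-nu mice carried subcutaneous NCI-H460 human lung tumor xenografts. Paclitaxel was given IV at 18 or 24 mg/kg every other day for four doses. Animals were followed for 48 days after tumor implantation, with individual body weights and mortality recorded alongside tumor weights.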

[12] = AUClast in Sprague-Dawley rat at 20 mg/kg, po measured upto 24 hrs by LC-MS/MS analysis; assay type: ADME, organism-based; parameters: route oral, dose 20 mg/kg, time <=24; details: in vivo
[13] = Ratio of drug concentration in BALB/c mouse spleen to plasma at 20 mg/kg, po measured upto 24 hrs in presence of 10 mg/kg encequidar by LC-MS/MS analysis; assay type: ADME, organism-based
[14] = Ratio of drug concentration in BALB/c mouse kidney to plasma at 20 mg/kg, po measured upto 24 hrs in presence of 10 mg/kg encequidar by LC-MS/MS analysis; assay type: ADME, organism-based
[15] = Toxicity in athymic nude mouse xenografted with human MDA-MB-231 cells assessed as reduction in body weight at 30 mg/kg, po administered every other day for 4 doses in presence of 12 mg/kg encequidar and monitored for 70 to 82 days; assay type: organism-based; parameters: scale not given: the % may be the effect or the level left; details: in vivo, time 70-82 day
In short: (§2)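 Female athymic NCr-nu mice (n = 10/group) bearing subcutaneous MDA-MB-231 xenografts were treated from day 8. […] Individual body weights were monitored for 82 days after implantation.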

[16] = Toxicity in athymic nude mouse xenografted with human MDA-MB-231 cells assessed as reduction in body weight at 20 mg/kg, po administered every other day for 4 doses in presence of 8 mg/kg encequidar and monitored for 70 to 82 days; assay type: organism-based; details: in vivo, time 70-82 day; in short: as §2
[17] = Oral bioavailability in Sprague-Dawley rat at 20 mg/kg measured upto 24 hrs by LC-MS/MS analysis; assay type: ADME, organism-based; details: in vivo
NCI-H460 [18] = experiment: Antitumor activity against human NCI-H460 cells xenografted in athymic nude mouse assessed as median tumor growth delay at 30 mg/kg, po administered every other day for 4 doses in presence of 12 mg/kg encequidar and monitored for 48 days; assay type: functional; details: time 48 day; in short: as §1

- Drug uptake [1]: Active
- pIC50 [2]: 7.46
- inhibition (INH) [3]: < 50%
- Cmax [4]: 7.1 ng/mL
- half-life [5]: 14.8 h
- Drug metabolism (Cytochrome P450 3A4): Metabolite_Detected
SMILES: COc1cc2c(cc1OC)CN(CCc1ccc(-n3nnc(-c4cc(OC)c(OC)cc4NC(=O)c4cc(=O)c5ccccc5o4)n3)cc1)CC2

SMILES: CC(=O)O[C@H]1C(=O)[C@@]2(C)[C@H]([C@H](OC(=O)c3ccccc3)[C@]3(O)C[C@H](OC(=O)[C@H](O)[C@@H](NC(=O)c4ccccc4)c4ccccc4)C(C)=C1C3(C)C)[C@]1(OC(C)=O)CO[C@@H]1C[C@@H]2O [PACLITAXEL]
- Tmax [6]: 4.8 min
- Drug excretion [7]: Metabolite_Detected
- Activity (MDA-MB-231): Active
- Time (NCI-H460 [8]): 8.5 days
- Kp at 24 h [9]: > 1
- Drug uptake [10]: Active
- Activity (HT-29): Active
- Activity [11]: Non-Toxic
- AUC(0-t) at 24 h [12]: 0.308 µg·h/mL
- Kp at 24 h [13]: > 1
- Kp at 24 h [14]: > 1
- Activity [15]: 5%
- Activity [16]: Non-Toxic
- bioavailability [17]: 3.4%
- Time (NCI-H460 [18]): 9.9 days
